Test results: ChEMBL document CHEMBL1143821, “Fatty acyl benzamido antibacterials based on inhibition of DnaK-catalyzed protein folding” (J Biol Chem, 2007)
In brackets after ≈: the same amount, converted by molar mass. Activity calls are given as the source filed them. The rule behind the calls is not given here.

What was measured:
[1] = Toxicity against human erythrocytes assessed as hemolytic activity; format: cell-based, Erythrocyte
Outline: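 Human erythrocytes were washed in Tris-buffered saline pH 7.4. Cells at 2.5×10^8 cells/ml were exposed to 3.1–50 μg/ml compound for 30 min at 42 °C with gentle shaking, chilled, and centrifuged. Hemoglobin in the supernatant was read at 550 nm after 10-fold dilution in 0.5% NH4OH. Saponin 100 mg/liter = 100%, phosphate buffer = 0%. EC50 from dose-response curves.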

Escherichia coli [2] = experiment: Antimicrobial activity against Escherichia coli MC4100 at 42 degC; format: functional
Outline: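 Liquid growth inhibition in Mueller-Hinton medium, run in triplicate. Compound was dissolved in ethanol/10 mM potassium phosphate pH 7.8, and its concentration was set by absorbance at 236 nm. Varying concentrations were added to mid-log E. coli MC4100 and incubated 24 h at 42 °C, then plated at 37 °C overnight for CFU. MIC = concentration giving 99.9% growth inhibition (NCCLS).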

[3] = Inhibition of Escherichia coli MC4100 DnaK assessed as effect on luciferase refolding
Outline: (§1)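 Firefly luciferase was denatured 1 h at 10 °C in 6.0 M guanidinium chloride with 5 mM DTT, Tris pH 7.4, at 2.08 μM. It was diluted to 10.4 nM into MOPS pH 7.8 buffer with 1 mM ATP, 5 mM MgCl2, 436 nM DnaK, 160 nM DnaJ and 436 nM GrpE, preincubated 10 min with compound, at 10 °C and 30 °C. Activity was read by luminescence after 1 h. IC50 from a one-site competition fit.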

Escherichia coli [4] = experiment: Increase in transcriptional activity of heat shock inducible rpoDPhs promoter of sigma32 gene in Escherichia coli MC4100 at 200 uM assessed as beta galactosidase activity after 12 hrs at 42 degC; format: functional
Escherichia coli [5] = experiment: Increase in transcriptional activity of heat shock inducible pGroESL promoter of sigma32 gene in Escherichia coli MC4100 at 200 uM assessed as beta galactosidase activity after 12 hrs at 42 degC; format: functional
Escherichia coli [6] = experiment: Effect on membrane permeability of Escherichia coli MC4100 assessed as beta lactamase activity in medium at 25 degC; format: functional
Outline: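 Cells were grown with 200 μM compound for 24 h. β-Lactamase activity released to the medium was compared with total activity.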

Escherichia coli [7] = experiment: Antimicrobial activity against Escherichia coli MC4100 delta-tig at 30 degC; format: functional
[8] = Inhibition of secondary amide peptide bond cis/trans isomerase activity of Escherichia coli MC4100 DnaK/DnaJ/GrpE assessed as luciferase refolding; outline: as §1
Escherichia coli [9] = experiment: Inhibition of Escherichia coli MC4100 DnaK-reduced carboxymethylated lactalbumin complex up to 500 uM
Escherichia coli [10] = experiment: Antimicrobial activity against Escherichia coli MC4100 up to 1.4 mg/ml at 37 degC; format: functional, organism-based
Escherichia coli [11] = experiment: Binding affinity to DnaK in Escherichia coli MC4100 at 0.7 mM by pull-down assay
Outline: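 MC4100 grown overnight in LB at 42 °C and lysed by sonication. Lysate incubated 1 h at room temperature with 0.7 mM biotinylated inhibitor in buffer C (20 mM Tris/HCl pH 7.5, 50 mM KCl, 1 mM MgCl2). BSA-blocked streptavidin beads then added for a further 1 h. Beads washed twice; bound protein eluted with 1.92 mM (final) non-biotinylated parent inhibitor. Read by SDS-PAGE and anti-DnaK immunoblot.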

Escherichia coli [12] = experiment: Increase in transcriptional activity of heat shock inducible PhtrP-lacZ promoter of sigma32 gene in Escherichia coli MC4100 at 200 uM assessed as beta galactosidase activity after 12 hrs at 42 degC; format: functional, organism-based
[13] = Inhibition of secondary amide peptide bond cis/trans isomerase activity of Escherichia coli MC4100 DnaK assessed as RNase T1P39A refolding assay
Escherichia coli [14] = experiment: Antimicrobial activity against Escherichia coli MC4100 at 30 degC; format: functional
Escherichia coli [15] = experiment: Increase heat shock-induced protein aggregation in wild type Escherichia coli MC4100; format: functional, organism-based
Outline: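 Wild-type MC4100 was grown at 30 °C to mid-exponential phase, exposed 15 min to compound (0.13 or 0.066 mg/ml), heat-shocked 30 min at 45 °C, then recovered 3 h at 30 °C. The Nonidet P-40-insoluble aggregated protein fraction was isolated by lysozyme/sonication lysis and differential centrifugation, then run on 12.5% SDS-PAGE with Coomassie stain, equal cell numbers per lane. ΔdnaK cells were the reference.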

Escherichia coli [16] = experiment: Inhibition of ATPase activity of Escherichia coli MC4100 DnaK at 150 uM
Outline: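 Steady-state ATPase assay. 1 µM DnaK preincubated with 150 µM inhibitor for 10 min at 30 °C. Reaction started with 330 µM ATP and followed for at least 10 min.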

Escherichia coli [17] = experiment: Inhibition of IPTG-induced thermotolerance in heat shocked Escherichia coli MC4100 expressing delta-DnaK at 1.35 mM; format: functional, organism-based
Outline: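 E. coli MC4100 ΔdnaK pTrc99A-DnaK was grown at 30 °C in Terrific Broth and induced 1 h with 0–1.0 mM IPTG. Cells were heat-shocked 210 s at 57 °C with 1.35 mM compound added just before, then iced 2 min. Serial dilutions were spotted on LB with marker and IPTG and grown 12 h at 30 °C. DnaK levels were checked by immunoblot.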

Escherichia coli [18] = experiment: Induction of heat shock response in Escherichia coli MC4100 at 30 degC; format: functional, organism-based
Escherichia coli [19] = experiment: Activation of Escherichia coli MC4100 RNA polymerase at 200 uM by transcription assay
Outline: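 In vitro transcription of small circular single-strand DNA universal templates by purified E. coli RNA polymerase core enzyme, run per the kit manufacturer's protocol.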

Escherichia coli [20] = experiment: Increase in transcriptional activity of heat shock inducible PhtrL-lacZ promoter of sigma32 gene in Escherichia coli MC4100 at 200 uM assessed as beta galactosidase activity after 12 hrs at 42 degC; format: functional, organism-based
[21] = Displacement of sigma32 derived peptide from Escherichia coli MC4100 DnaK
Escherichia coli [22] = experiment: Inhibition of Escherichia coli MC4100 DnaK-reduced carboxymethylated lactalbumin complex at >25 uM

Compound | EC50 [1] | MIC (Escherichia coli [2]) | IC50 [3] | other results
CCCCCCCCCCCCCCCC(=O)NCc1ccc(C(=O)N[C@H](C(=O)O)[C@@H](C)CC)cc1 | 50 µg/mL (≈ 99.5 µM) | 180 µg/mL (≈ 358 µM) | 1.2 µg/mL (≈ 2.39 µM) | –
CCCCCCCCCCCCCC(=O)NCc1ccc(C(=O)N[C@@H](CCC(N)=O)C(=O)O)cc1 | 520 µg/mL (≈ 1060 µM) | 2800 µg/mL (≈ 5720 µM) | 11.5 µg/mL (≈ 23.5 µM) | –
CCCCCC/C=C\CCCCCCCC(=O)NCc1ccc(C(=O)N[C@H](C(=O)O)[C@@H](C)CC)cc1 | 250 µg/mL (≈ 499 µM) | 1300 µg/mL (≈ 2600 µM) | 3.6 µg/mL (≈ 7.19 µM) | –
CCCCCCCCCC(=O)NCc1ccc(C(=O)N[C@H](C(=O)O)[C@@H](C)CC)cc1 | > 1000 µg/mL | 490 µg/mL (≈ 1170 µM) | 40.4 µg/mL (≈ 96.5 µM) | –
CCCCCCCCCCCCCCCCCC(=O)NCc1ccc(C(=O)N[C@H](C(=O)O)[C@@H](C)CC)cc1 | 30 µg/mL (≈ 56.5 µM) | 3100 µg/mL (≈ 5840 µM) | 2.3 µg/mL (≈ 4.33 µM) | –
CC/C=C/CC(=O)NCc1ccc(C(=O)N[C@H](C(=O)O)[C@@H](C)CC)cc1 | > 1500 µg/mL | 280 µg/mL (≈ 777 µM) | 35.9 µg/mL (≈ 99.6 µM) | –
CCCCCC(=O)NCc1ccc(C(=O)N[C@H](C(=O)O)[C@@H](C)CC)cc1 | > 1500 µg/mL | 1000 µg/mL (≈ 2760 µM) | > 400 µg/mL | Activity (Escherichia coli [4]): inactive; Activity (Escherichia coli [5]): inactive; Activity (Escherichia coli [6]): 3.68%
CCCCCCCCCCCCCC(=O)NCCc1ccc(C(=O)N[C@H](C(=O)O)[C@@H](C)CC)cc1 | 35 µg/mL (≈ 71.6 µM) | 640 µg/mL (≈ 1310 µM) | 2.6 µg/mL (≈ 5.32 µM) | –
CCCCCCCCCCCCCC(=O)NCc1ccc(C(=O)N[C@@H](CC(N)=O)C(=O)O)cc1 | > 10 µg/mL | 100 µg/mL (≈ 210 µM) | 4.6 µg/mL (≈ 9.67 µM) | –
CCCCCCCCCCCCCC(=O)NCc1ccc(C(=O)N[C@H](C(N)=O)[C@@H](C)CC)cc1 | 100 µg/mL (≈ 211 µM) | 1200 µg/mL (≈ 2530 µM) | 6.1 µg/mL (≈ 12.9 µM) | –
CC1(C)S[C@@H]2[C@H](NC(=O)[C@H](N)c3ccccc3)C(=O)N2[C@H]1C(=O)O [AMPICILLIN] | – | 14 µg/mL (≈ 40.1 µM) | – | –
CCCCCCCCCCCCCC(=O)NCc1cccc(C(=O)N[C@H](C(=O)O)[C@@H](C)CC)c1 | 84 µg/mL (≈ 177 µM) | > 2000 µg/mL | 7 µg/mL (≈ 14.7 µM) | –
CCCCCCCCCCCC(=O)NCc1ccc(C(=O)N[C@H](C(=O)O)[C@@H](C)CC)cc1 | 400 µg/mL (≈ 896 µM) | 650 µg/mL (≈ 1460 µM) | 1.9 µg/mL (≈ 4.25 µM) | –
CCCCCCCCCCCCCC(=O)NCc1ccc(C(=O)N[C@H](C(=O)O)[C@@H](C)CC)cc1 | 66 µg/mL (≈ 139 µM) | 380 µg/mL (≈ 801 µM) | 4.9 µg/mL (≈ 10.3 µM) | MIC (Escherichia coli [7]): 860 µg/mL (≈ 1810 µM); Fold change (Escherichia coli [4]): 2; Fold change (Escherichia coli [5]): 2; IC50 [8]: 9500 nM; Activity (Escherichia coli [9]): inactive; Activity (Escherichia coli [10]): inactive; Activity (Escherichia coli [11]): Active; Activity (Escherichia coli [12]): inactive; IC50 [13]: 2700 nM; MIC (Escherichia coli [14]): ≥ 5000 µg/mL; Activity (Escherichia coli [15]): Active; Activity (Escherichia coli [16]): inactive; Activity (Escherichia coli [6]): 0.89%; Activity (Escherichia coli [17]): Active; Activity (Escherichia coli [18]): inactive; Activity (Escherichia coli [19]): inactive; Activity (Escherichia coli [20]): inactive; IC50 [21]: 29100 nM; Kd [21]: 2600 nM
CC(C)C[C@H](NC(=O)[C@H](CC(C)C)NC(=O)[C@H](CCCNC(=N)N)NC(=O)[C@@H](N)CC(N)=O)C(=O)N[C@@H](CC(C)C)C(=O)N[C@H](C(=O)NCC(=O)O)[C@@H](C)O | – | – | – | Activity (Escherichia coli [22]): Active; IC50 [21]: 1300 nM
CCCCCCCCCCCCCC(=O)NCc1ccc(C(=O)NCC(=O)O)cc1 | > 50 µg/mL | > 500 µg/mL | 5.5 µg/mL (≈ 13.1 µM) | –
CCCCCCCCCCCCCC(=O)NCc1ccc(C(=O)N[C@@H](Cc2ccccc2)C(=O)O)cc1 | > 200 µg/mL | 1200 µg/mL (≈ 2360 µM) | 3.9 µg/mL (≈ 7.67 µM) | –
CCCCCCCCCCCCCC(=O)Nc1ccc(C(=O)N[C@H](C(=O)O)[C@@H](C)CC)cc1 | > 10 µg/mL | > 60 µg/mL | 1.1 µg/mL (≈ 2.39 µM) | –
CCCC/C=C\CCCCCCCC(=O)NCc1ccc(C(=O)N[C@H](C(=O)O)[C@@H](C)CC)cc1 | 350 µg/mL (≈ 740 µM) | 630 µg/mL (≈ 1330 µM) | 0.75 µg/mL (≈ 1.59 µM) | –
